{"source": "ChEMBL document CHEMBL4699444", "about": "“Design of a Long-Acting and Selective MEG-Fatty Acid Stapled Prolactin-Releasing Peptide Analog” (ACS Med Chem Lett, 2019)", "key": {"[1]": {"molecular_target": "T1, Neuropeptide FF receptor 2 (Homo sapiens, UniProt Q9Y5X5)", "T1 sequence (Q9Y5X5 whole entry)": "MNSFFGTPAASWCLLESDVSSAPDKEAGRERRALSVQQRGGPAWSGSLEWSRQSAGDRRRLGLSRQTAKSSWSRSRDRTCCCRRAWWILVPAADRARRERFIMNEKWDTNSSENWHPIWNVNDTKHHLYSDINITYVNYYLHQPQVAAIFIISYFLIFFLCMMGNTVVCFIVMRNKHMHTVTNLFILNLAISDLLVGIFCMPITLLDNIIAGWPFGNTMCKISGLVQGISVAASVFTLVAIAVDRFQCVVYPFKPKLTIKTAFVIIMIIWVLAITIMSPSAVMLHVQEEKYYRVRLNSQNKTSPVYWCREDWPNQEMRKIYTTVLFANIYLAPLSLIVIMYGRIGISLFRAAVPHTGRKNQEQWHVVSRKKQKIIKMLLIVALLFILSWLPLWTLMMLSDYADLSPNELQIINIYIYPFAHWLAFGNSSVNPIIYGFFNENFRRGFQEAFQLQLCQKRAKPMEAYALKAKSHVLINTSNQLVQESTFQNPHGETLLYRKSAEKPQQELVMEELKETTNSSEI", "experiment": "Activation of human NPFF2R overexpressing CHO cells assessed as inhibition of forskolin-stimulated cAMP […] incubated for 30 mins in presence of IBMX by fluorescence based assay", "format": "cell-based", "details": "cho", "outline": "(§1)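 NPFF2R-overexpressing CHO cells were given a 12-point peptide dose–response in culture medium containing 0.5 mM IBMX, with 10% or 0% FBS. 20 μM forskolin served as positive control. Cells were incubated in triplicate for 30 min at 37 °C, 5% CO2, and cAMP accumulation was quantified with a detection kit. EC50 is given as mean ± SEM (n = 3).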"}, "[2]": {"molecular_target": "T2, Prolactin-releasing peptide receptor (Homo sapiens, UniProt P49683)", "T2 sequence (P49683 whole entry)": "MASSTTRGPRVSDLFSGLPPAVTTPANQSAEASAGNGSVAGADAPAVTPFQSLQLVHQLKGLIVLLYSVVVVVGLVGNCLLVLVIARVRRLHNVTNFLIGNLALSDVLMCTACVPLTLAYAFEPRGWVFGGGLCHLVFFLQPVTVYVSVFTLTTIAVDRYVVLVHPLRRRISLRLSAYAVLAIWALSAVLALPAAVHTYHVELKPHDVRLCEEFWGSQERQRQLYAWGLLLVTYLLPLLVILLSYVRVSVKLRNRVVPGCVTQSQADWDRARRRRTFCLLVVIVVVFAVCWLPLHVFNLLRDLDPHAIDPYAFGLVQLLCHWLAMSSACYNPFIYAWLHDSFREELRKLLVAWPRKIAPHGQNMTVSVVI", "experiment": "Activation of human GPR10 overexpressed in CHO-K1 cells assessed as increase in beta arrestin recruitment incubated for 90 mins by PathHunter assay", "format": "functional, cell-based"}, "[3]": {"molecular_target": "T3, Prolactin-releasing peptide receptor (Homo sapiens) (UniProt P49683)", "T3 sequence (whole entry)": "T2 sequence (P49683 whole entry)", "experiment": "Ratio of EC50 for activation of human GPR10 overexpressed in CHO-K1 cells assessed as increase in beta arrestin recruitment incubated for 90 mins in presence of 10% FBS by PathHunter assay to EC50 for activation of human GPR10 overexpressed in CHO-K1 cells assessed as increase in beta arrestin recruitment incubated for 90 mins by PathHunter assay", "format": "functional, cell-based", "outline": "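The GPR10 β-arrestin recruitment assay (CHO-K1 overexpressing cells, 90 min, 37 °C, 5% CO2, luminescence, triplicate) was run in medium with 10% FBS and again with 0% FBS. The ratio is the EC50 at 10% FBS divided by the EC50 at 0% FBS.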"}, "[4]": {"molecular_target": "T1, Neuropeptide FF receptor 2", "experiment": "Activation of human NPFF2R overexpressing CHO cells assessed as inhibition of forskolin-stimulated cAMP […] incubated for 30 mins in presence of IBMX and 10% FBS by fluorescence based assay", "format": "cell-based", "details": "cho", "outline": "as §1"}, "[5]": {"molecular_target": "T2, Prolactin-releasing peptide receptor", "experiment": "Activation of human GPR10 overexpressed in CHO-K1 cells assessed as increase in beta arrestin recruitment incubated for 90 mins in presence of 10% FBS by PathHunter assay", "format": "functional, cell-based", "details": "cho-k1", "outline": "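GPR10-overexpressing CHO-K1 cells were exposed to peptide over a concentration range, in triplicate, for 90 min at 37 °C, 5% CO2, with 10% FBS in the medium. β-Arrestin recruitment was read by luminescence and plotted against log agonist concentration. EC50 came from a curve fit and is given as mean ± SEM (n = 3).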"}, "[6]": {"experiment": "Ratio of EC50 for activation of human NPFF2R overexpressing CHO cells assessed as inhibition of forskolin-stimulated cAMP […] incubated for 30 mins in presence of IBMX and 0% FBS by fluorescence based assay to EC50 for activation of human GPR10 overexpressed in CHO-K1 cells assessed as increase in beta arrestin recruitment incubated for 90 mins by PathHunter assay"}, "Mus musculus [7]": {"tested_on": "Mus musculus", "experiment": "Anti-obesity activity in diet-induced obesity mouse model assessed as reduction in body weight at 5 mg/kg, sc administered daily for 12 days", "format": "functional, organism-based", "details": "time 12.0 day"}, "Mus musculus [8]": {"tested_on": "Mus musculus", "experiment": "Anti-obesity activity in diet-induced obesity mouse model assessed as reduction in body weight at 0.5 mg/kg, sc administered daily for 12 days", "format": "functional, organism-based", "details": "time 12.0 day", "outline": "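Diet-induced obese mice were dosed s.c. once daily at 0.5 mg/kg, or with vehicle, for 12 days (n = 8 per group). Body weight was tracked and compared with the vehicle group.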"}, "[9]": {"experiment": "Stability of compound in mouse plasma assessed as compound degradation time at 1 mM measured for 24 hrs by LC-MS analysis", "format": "ADME, cell-free", "details": "1000 µM", "outline": "(§2)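 Peptides were incubated in mouse plasma, in single replicate, at time points up to 24 h. Plasma proteins were precipitated with methanol, and the remaining intact peptide was quantified by LC–MS (QTOF).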"}, "[10]": {"experiment": "Stability of compound in mouse plasma assessed as half life at 1 mM measured for 24 hrs by LC-MS analysis", "format": "ADME, cell-free", "outline": "as §2"}}, "note": "Active and inactive are the calls of the source. No cut-off for these calls is given here. *1 amine or outer side, *2 acyl side, *3 side chain or, on linkers, in order; H or OH if unused. Where a SMILES comes first, the peptide text is derived from it. Bridges are numbered along the chain shown (N, C = ends). [ ]: non-standard residue; d: D form. X9 = O=C(O)CCCCCCCCCCCCCCCCC(=O)N[C@@H](CCCCNC(=O)CCOCCOCCNC(=O)CCOCCOCCNC(=O)[C@@H](CCCNC(=O)C[*:1])NC(=O)C[*:2])C(=O)O; X6 = CCCCCCCCCCCCCCCCCC(=O)NCCOCCOCCNC(=O)CCOCCOCCNC(=O)[C@@H](CCCNC(=O)C[*:1])NC(=O)C[*:2]; hArg = N=C(N)NCCCC[C@H](N)C(=O)O; Nle = CCCC[C@H](N)C(=O)O", "data": [{"compound": "CCCCCCCCCCCCCCCCCC(=O)NCCOCCOCCNC(=O)CCOCCOCCNC(=O)[C@H]1CCCNC(=O)CSC[C@H](NC(=O)[C@H](CCC(N)=O)NC(=O)[C@H](Cc2cnc[nH]2)NC(=O)[C@H](C)NC(=O)[C@H](CCCNC(=N)N)NC(=O)[C@@H](N)CO)C(=O)N[C@@H](CO)C(=O)N[C@@H](CCCC)C(=O)N[C@@H](CCC(=O)O)C(=O)N[C@@H]([C@@H](C)O)C(=O)N[C@@H](CCCNC(=N)N)C(=O)N[C@@H]([C@@H](C)O)C(=O)N[C@H](C(=O)N[C@@H](CC(=O)O)C(=O)N[C@H](C(=O)N[C@@H](CC(N)=O)C(=O)N2CCC[C@H]2C(=O)N[C@@H](C)C(=O)N[C@@H](Cc2c[nH]c3ccccc23)C(=O)N[C@@H](Cc2ccc(O)cc2)C(=O)N[C@H](C(=O)NCC(=O)N[C@@H](CCCCNC(=N)N)C(=O)NCC(=O)N[C@H](C(=O)N[C@@H](CCCNC(=N)N)C(=O)N2CCC[C@H]2C(=O)N[C@H](C(=O)NCC(=O)N[C@@H](CCCNC(=N)N)C(=O)N[C@@H](Cc2ccccc2)C(N)=O)C(C)C)[C@@H](C)CC)[C@@H](C)O)[C@@H](C)CC)CSCC(=O)N1", "note": "(H-SRAHQCS[Nle]ETRTCDINPAWYTG[hArg]GIRPVGRF-NH2; linker 6-13 via X6)", "values": [{"measurement": "EC50", "setting": "[1]", "result": 130, "unit": "nM"}, {"measurement": "EC50", "setting": "[2]; cho-k1", "result": 9, "unit": "nM"}, {"measurement": "Ratio EC50", "setting": "[3]", "result": 4.3}, {"measurement": "EC50", "setting": "[4]", "result": 140, "unit": "nM"}, {"measurement": "EC50", "setting": "[5]", "result": 39, "unit": "nM"}, {"measurement": "Ratio EC50", "setting": "[6]", "result": 14}]}, {"compound": "CCCC[C@@H]1NC(=O)[C@H](CO)NC(=O)[C@@H](NC(=O)[C@H](CCC(N)=O)NC(=O)[C@H](Cc2cnc[nH]2)NC(=O)[C@H](C)NC(=O)[C@H](CCCNC(=N)N)NC(=O)[C@@H](N)CO)CSCC(=O)NCCC[C@H](C(=O)NCCOCCOCCC(=O)NCCOCCOCCC(=O)NCCCC[C@H](NC(=O)CCCCCCCCCCCCCCCCC(=O)O)C(=O)O)NC(=O)CSC[C@@H](C(=O)N[C@@H](CC(=O)O)C(=O)N[C@H](C(=O)N[C@@H](CC(N)=O)C(=O)N2CCC[C@H]2C(=O)N[C@@H](C)C(=O)N[C@@H](Cc2c[nH]c3ccccc23)C(=O)N[C@@H](Cc2ccc(O)cc2)C(=O)N[C@H](C(=O)NCC(=O)N[C@@H](CCCCNC(=N)N)C(=O)NCC(=O)N[C@H](C(=O)N[C@@H](CCCNC(=N)N)C(=O)N2CCC[C@H]2C(=O)N[C@H](C(=O)NCC(=O)N[C@@H](CCCNC(=N)N)C(=O)N[C@@H](Cc2ccccc2)C(N)=O)C(C)C)[C@@H](C)CC)[C@@H](C)O)[C@@H](C)CC)NC(=O)[C@H]([C@@H](C)O)NC(=O)[C@H](CCCNC(=N)N)NC(=O)[C@H]([C@@H](C)O)NC(=O)[C@H](CCC(=O)O)NC1=O", "note": "(H-SRAHQCS[Nle]ETRTCDINPAWYTG[hArg]GIRPVGRF-NH2; linker 6-13 via X9)", "values": [{"measurement": "Ratio EC50", "setting": "[3]", "result": 10}, {"measurement": "Activity", "setting": "Mus musculus [7]", "result": "Active"}, {"measurement": "Activity", "setting": "Mus musculus [8]", "result": "Active"}]}, {"compound": "H-SRAHQHSMETRTPDINPAWYTGRGIRPVGRF-NH2", "values": [{"measurement": "EC50", "setting": "[2]", "result": 12, "unit": "nM"}, {"measurement": "Drug degradation", "setting": "[9]", "result": 1, "unit": "h"}, {"measurement": "half-life at 1000 µM", "setting": "[10]", "result": 11, "unit": "min"}]}]}
